Experimental data: ChEMBL document CHEMBL1926645, “Synthesis and biological evaluation of (4H-1,2,4-triazol-4-yl)isoquinoline derivatives as selective glycine transporter 1 inhibitors” (Bioorg Med Chem, 2012)
In brackets after ≈: the same amount, converted by molar mass.

Legend:
[1] = molecular target: T1, Sodium- and chloride-dependent glycine transporter 1 (Rattus norvegicus, UniProt P28572); test: Displacement of [3H]glycine from rat GlyT1 expressed in rat C6 cells after 30 mins by scintillation counting; format: cell-based
T1 sequence (P28572 whole entry): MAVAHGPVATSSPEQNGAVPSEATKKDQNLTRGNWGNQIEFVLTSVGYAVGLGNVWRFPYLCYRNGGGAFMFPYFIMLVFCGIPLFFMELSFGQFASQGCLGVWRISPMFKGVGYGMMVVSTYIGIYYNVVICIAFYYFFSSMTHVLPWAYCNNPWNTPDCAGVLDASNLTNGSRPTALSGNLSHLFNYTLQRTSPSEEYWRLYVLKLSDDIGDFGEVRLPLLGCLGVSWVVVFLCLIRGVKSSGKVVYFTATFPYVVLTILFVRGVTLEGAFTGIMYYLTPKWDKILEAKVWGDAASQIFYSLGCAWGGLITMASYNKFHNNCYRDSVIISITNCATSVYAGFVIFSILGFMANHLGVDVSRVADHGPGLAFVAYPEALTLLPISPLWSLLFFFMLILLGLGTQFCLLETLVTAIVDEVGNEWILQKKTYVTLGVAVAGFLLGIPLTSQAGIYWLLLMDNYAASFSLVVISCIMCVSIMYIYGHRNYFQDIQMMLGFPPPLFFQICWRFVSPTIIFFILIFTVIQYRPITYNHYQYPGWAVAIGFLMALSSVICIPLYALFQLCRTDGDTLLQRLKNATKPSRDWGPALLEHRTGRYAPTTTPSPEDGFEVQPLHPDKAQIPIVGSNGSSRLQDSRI
Outline: (§1)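 Rat GlyT1-expressing C6 cells grown in D-MEM/10% FCS, 37 °C, 5% CO2, plated 2 days ahead. Cells washed, then preincubated 30 min with compound in HEPES buffer pH 7.4 (NaCl, KCl, MgCl2, CaCl2, glucose, L-alanine). Uptake started with [3H]glycine, 10 min at 37 °C. Nonspecific uptake defined with 3 mmol/L sarcosine. Cells washed with ice-cold PBS, lysed in 0.1 mol/L NaOH, scintillation counted; mean ± SEM of three independent experiments.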

[2] = molecular target: T2, Sodium- and chloride-dependent glycine transporter 1 (Rattus norvegicus) (UniProt P28572); test: Displacement of [3H]glycine from rat GlyT1 expressed in rat C6 cells at 10 uM after 30 mins by scintillation counting; format: cell-based; outline: as §1
T2 sequence (whole entry): T1 sequence (P28572 whole entry)

Mus musculus = test: Antipsychotic activity in ICR mouse assessed as inhibition of (+)-HA966-induced hyperlocomotion at 10 mg/kg, ip administered 20 mins prior (+)-HA966] challenge measured every 90 mins; format: functional; conditions: route intraperitoneal
Outline: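 Mice, 16 per group, pretreated with reserpine 10 mg/kg ip 19 h and α-methyl-para-tyrosine methyl ester 250 mg/kg ip 30 min before bilateral intracerebroventricular (+)-HA966 80 µg/mouse; ACSF+vehicle controls. Locomotor activity integrated over 90 min immediately after (+)-HA966. Percent inhibition = 100 × [(HA966+vehicle − ACSF+vehicle) − (HA966+compound − ACSF+vehicle)] / (HA966+vehicle − ACSF+vehicle).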

[3] = Aqueous solubility of the compound at pH 1.2; format: physicochemical
Outline: (§2)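 Compound suspension held at 25 °C for 20 h; precipitate removed by filtration and dissolved concentration in filtrate measured by HPLC.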

[4] = Aqueous solubility of the compound at pH 6.8; format: physicochemical; outline: as §2
[5] = molecular target: T3, Sodium- and chloride-dependent glycine transporter 2 (Rattus norvegicus, UniProt P58295); test: Displacement of [3H]glycine from Wistar rat brain GlyT2 after 10 mins by scintillation counting
T3 sequence (P58295 whole entry): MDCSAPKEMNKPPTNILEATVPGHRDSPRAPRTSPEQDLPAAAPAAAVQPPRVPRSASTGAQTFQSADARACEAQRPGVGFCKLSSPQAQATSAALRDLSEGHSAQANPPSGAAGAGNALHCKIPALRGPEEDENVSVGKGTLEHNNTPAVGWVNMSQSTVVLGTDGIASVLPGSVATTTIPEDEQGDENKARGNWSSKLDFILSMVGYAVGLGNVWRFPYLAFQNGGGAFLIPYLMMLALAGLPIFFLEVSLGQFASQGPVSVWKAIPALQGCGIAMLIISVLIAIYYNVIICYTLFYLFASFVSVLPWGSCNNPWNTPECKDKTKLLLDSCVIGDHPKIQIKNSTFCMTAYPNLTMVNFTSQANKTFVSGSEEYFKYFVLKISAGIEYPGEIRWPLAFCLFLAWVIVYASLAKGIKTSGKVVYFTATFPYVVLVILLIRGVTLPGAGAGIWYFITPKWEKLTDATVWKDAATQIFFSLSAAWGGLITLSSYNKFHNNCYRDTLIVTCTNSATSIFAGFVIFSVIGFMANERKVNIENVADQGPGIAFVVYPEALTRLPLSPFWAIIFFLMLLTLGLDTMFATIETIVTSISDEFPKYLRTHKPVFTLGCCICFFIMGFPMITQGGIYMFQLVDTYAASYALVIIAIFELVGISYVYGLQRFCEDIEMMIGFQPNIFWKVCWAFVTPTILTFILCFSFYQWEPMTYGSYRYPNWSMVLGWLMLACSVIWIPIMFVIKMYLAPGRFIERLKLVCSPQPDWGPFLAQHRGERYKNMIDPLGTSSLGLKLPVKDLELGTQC
Outline: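 Primary brainstem cells from Wistar rat fetuses (E17) were papain-dispersed, plated on poly-L-lysine, and cultured 14–21 days. The assay buffer, pH 7.4, contained 3 mmol/L sarcosine; wells were preincubated 10 min at 37 °C. Compound was added with ~0.3 µM [3H]glycine for 10 min at 37 °C, followed by four ice-cold washes, NaOH lysis and scintillation counting. Specific uptake was defined with 3 mmol/L glycine; mean ± SEM of three independent experiments.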

Rattus norvegicus = species: Rattus norvegicus; test: Selectivity ratio of IC50 for rat GlyT2 to IC50 for rat GlyT1

SMILES | IC50 [1] [µM] | solubility [3] [µM] | solubility [4] [µM] | further results
CCc1nnc(-c2ccc(-c3ccccc3)cc2)n1-c1nccc2ccccc12 | 1.4 |  |  | 
CCc1nnc(-c2ccc(-c3ccccc3)cc2)n1Cc1ccncc1 | > 10 |  |  | inhibition [2]: 15%
CCc1nnc(-c2ccc(-c3ccccc3)cc2)n1-c1cncc2ccccc12 | 3.7 |  |  | 
CCc1nnc(-c2ccc(-c3ccccc3)cc2)n1-c1cccc2c(=O)[nH]ccc12 | > 10 |  |  | inhibition [2]: 16%
CC(C)c1nnc(-c2ccc(-c3ccccc3)cc2)n1-c1ccccc1F |  | 5 (≈ 1.79 µg/mL) | < 1 | inhibition in vivo at 10 mg/kg (Mus musculus): 70%
CCc1nnc(-c2ccc(-c3ccccc3)cc2)n1-c1cccc2ncccc12 | 0.82 | > 100 | 9 (≈ 3.39 µg/mL) | IC50 [5]: 2.7 µM; Ratio IC50 (Rattus norvegicus): 3.3
CCc1nnc(-c2ccc(-c3ccccc3)cc2)n1C(C)c1ccncc1 (stereo unspecified) | > 10 |  |  | inhibition [2]: 36%
CCc1nnc(-c2ccc(-c3ccccc3)cc2)n1-c1cccc2c[n+]([O-])ccc12 | > 10 |  |  | inhibition [2]: 28%
CCc1nnc(-c2ccc(-c3ccccc3)cc2)n1-c1cccc2cccnc12 | 0.3 | > 100 | 23 (≈ 8.66 µg/mL) | IC50 [5]: 0.38 µM; Ratio IC50 (Rattus norvegicus): 1.3
CCc1nnc(-c2ccc(-c3ccccc3)cc2)n1-c1cccc2cnccc12 |  | > 100 | 5 (≈ 1.88 µg/mL) | 
CCc1nnc(-c2ccc(-c3ccccc3)cc2)n1-c1ccccc1F |  | 96 (≈ 33 µg/mL) | < 1 | Ratio IC50 (Rattus norvegicus): 1
CCc1nnc(-c2ccc(-c3ccccc3)cc2)n1-c1cccc2c1CCNC2 | > 10 |  |  | inhibition [2]: 25%
CCc1nnc(-c2ccc(-c3ccccc3)cc2)n1-c1cccc2cc[nH]c12 | 22 |  |  | 
CCc1nnc(-c2ccc(-c3ccccc3)cc2)n1-c1cccc2nc[nH]c12 | 7.5 |  |  | 
CCc1nnc(-c2ccc(-c3ccccc3)cc2)n1-c1cccc2[nH]ncc12 | 2.8 |  |  | 
CCc1nnc(-c2ccc(-c3ccccc3)cc2)n1-c1cccc2cn[nH]c12 | 5.6 |  |  | 
CCc1nnc(-c2ccc(-c3ccccc3)cc2)n1-c1cccc2ccncc12 | 0.8 | > 100 | 11 (≈ 4.14 µg/mL) | IC50 [5]: 4.2 µM; Ratio IC50 (Rattus norvegicus): 5.3
CCc1nnc(-c2ccc(-c3ccccc3)cc2)n1-c1ccnc2ccccc12 | 1.7 |  |  | 
CCc1nnc(-c2ccc(-c3ccccc3)cc2)n1-c1cccc2ccn(C)c12 | 3 |  |  | 
